Measurements taken from the RNAGym collection of RNA variant scans (doi:10.1126/science.aae0568).
This sample holds only a part of the variants without activity.

B1: tRNA (parent)
chain: GUUCCGUUGGCGUAAUGGUAACGCGUCUCCCUCCUAAGGAGAAGACUGCGGGUUCGAGUCCCGUACGGAACG

Variants of: B1
Assay: yeast fitness relative to wild type (ratio to wild type); higher = fitter; tRNA-Arg(CCU), competitive growth, 37 C, YPD
Summary of the method: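 Variants of the tRNA-Arg(CCU) gene, chemically synthesised with a 3% per-site mutation rate at 69 sites, were placed at the native genomic locus in Saccharomyces cerevisiae. The pooled strains were competed in YPD at 37°C for 24 hours in six parallel replicates. Gene amplicons from the start population and from each end population were read by 100-nucleotide paired-end sequencing. Darwinian fitness relative to wild type came from changes in genotype frequencies; genotypes needed ≥ 100 starting reads, and estimates < 0.5 were set to 0.5.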
In the case of U8A C24U A40U A42C A65C A69C, the yeast fitness is reported as ≤ 0.5. With U8A C11U G25C G39C C55U the yeast fitness was ≤ 0.5. For U7G C46U A70G, the yeast fitness was 0.752. For U8A C11U A20G G25C G39C, the yeast fitness was ≤ 0.5. With U8A C22U C34G A36U A57G A65C the yeast fitness was ≤ 0.5. For U8A C24U U28C A40C, the yeast fitness was ≤ 0.5. With U7G C27G U28G G39C A42G the yeast fitness was ≤ 0.5. With U7G G9A C31G A36G G68C the yeast fitness was ≤ 0.5. For U8A A14C G17C C24U A45U G67C, the yeast fitness was ≤ 0.5. For U8A A36G G38C G52C A57U A69U A70G, the yeast fitness was ≤ 0.5. Work on U8A C29U G51C G67A yielded a yeast fitness of 0.536. With U8A C22G G25A C27A C33U C49G A65C the yeast fitness was 0.608. Work on U7G A36U G63A yielded a yeast fitness of 0.532. With U7G U8A A14G the yeast fitness was 0.525. With U7G A42U U53A the yeast fitness was ≤ 0.5. In the case of U7G A45U C55A, the yeast fitness is reported as ≤ 0.5. In the case of U7G C27A A40U, the yeast fitness is reported as ≤ 0.5. With U7G U19C U64C the yeast fitness was 0.954. U8A C11G G56A showed a yeast fitness of 0.583. With U7G C30U G50C the yeast fitness was ≤ 0.5. In the case of U7G C22U C24U U53A, the yeast fitness is reported as ≤ 0.5. In the case of U7G A70C, the yeast fitness is reported as 0.972. Variant U7G U59C A69U has a yeast fitness of 0.717. For U8A C24G U26A G50A, the yeast fitness was ≤ 0.5. For U8A C11U C46U G68A, the yeast fitness was ≤ 0.5. In the case of U7G U13C A37U, the yeast fitness is reported as ≤ 0.5. In the case of U7G C29G C61U G68A, the yeast fitness is reported as ≤ 0.5. For U7G A42U, the yeast fitness was 0.683. U7G G10A C11G C27U A40U showed a yeast fitness of 0.538. With U8A A15U C34U U64G the yeast fitness was ≤ 0.5. In the case of U7G C11G C34U G41A A65G, the yeast fitness is reported as ≤ 0.5. With U7G C11G C34U G41A A65C the yeast fitness was ≤ 0.5. For U8A C24A U28C, the yeast fitness was ≤ 0.5. With U8A A15C A21U the yeast fitness was ≤ 0.5. For U7G C11G C34U G41A A57U C66U, the yeast fitness was ≤ 0.5. In the case of U7G G39A C55U U59G G68C, the yeast fitness is reported as ≤ 0.5. Work on U8A C22G G25A C27A C33U C49G yielded a yeast fitness of 0.642. U8A A20C U35A G38C A69C showed a yeast fitness of 0.535. With U7G U59G A69C the yeast fitness was ≤ 0.5. In the case of U7G U8G A70U, the yeast fitness is reported as ≤ 0.5. With U7G A69U the yeast fitness was 0.894. U7G U32C A40G showed a yeast fitness of 0.559. With U7G C22U C49G G50C C66A the yeast fitness was ≤ 0.5. For U7G C27G U32C A36G G63A, the yeast fitness was ≤ 0.5. In the case of U7G U32C C34G A43U, the yeast fitness is reported as ≤ 0.5. U8A A37C gave a yeast fitness of 0.679. In the case of U8A A37G, the yeast fitness is reported as ≤ 0.5. With U7G U8A U32C G51C C60U C61U C62U the yeast fitness was 0.599. Work on U7G U28G yielded a yeast fitness of 0.635. For U7G A37U A65G, the yeast fitness was 0.699. In the case of U8A C22U A36U C49G A69C, the yeast fitness is reported as 0.631. In the case of U7G C11G C34U G41A C60A C61U G63C C66U, the yeast fitness is reported as ≤ 0.5. Variant U8A C30A has a yeast fitness of 0.604. With U7G C30U G38A G50A G68C the yeast fitness was ≤ 0.5. With U7G A43U C61G the yeast fitness was ≤ 0.5. U7G G63A A65G gave a yeast fitness of 0.828. In the case of U7G U13C A36U G50C U54C, the yeast fitness is reported as ≤ 0.5. For U7G U13A A69U, the yeast fitness was 0.629. For U8A C27U A40G C55U A57U, the yeast fitness was ≤ 0.5. With U7G C11G C34U G41A C61A A65C the yeast fitness was ≤ 0.5. In the case of U7G C11U C60A, the yeast fitness is reported as ≤ 0.5. Variant U7G G39A has a yeast fitness of 0.874. Work on U7G G39C yielded a yeast fitness of 0.632. In the case of U7G C55U G56C G63U, the yeast fitness is reported as 0.602. In the case of U7G C27G U28G U59C, the yeast fitness is reported as ≤ 0.5. U7G A43C showed a yeast fitness of 0.969. In the case of U8A A14G G39C, the yeast fitness is reported as ≤ 0.5. U7G C49A showed a yeast fitness of 0.665. With U7G U26C A42U C46U C66U the yeast fitness was ≤ 0.5. Work on U7G U32C C46G yielded a yeast fitness of 0.62. In the case of U7G C24G, the yeast fitness is reported as 0.619. In the case of U7G C11G C34U G41A G67U, the yeast fitness is reported as ≤ 0.5. In the case of U7G C11G A21G C34U G41A, the yeast fitness is reported as ≤ 0.5. U8A A45U gave a yeast fitness of 0.818. U8A A45C showed a yeast fitness of 0.692. Work on U7G A43U U64C yielded a yeast fitness of 0.546. With U7G C61U the yeast fitness was 0.78. In the case of U8A C27A C49U A69U, the yeast fitness is reported as ≤ 0.5. For U7G G68A, the yeast fitness was 0.821. U7G U32C A65G showed a yeast fitness of 0.795. Work on U8A A43U yielded a yeast fitness of 0.763. Variant U7G A40U A69C has a yeast fitness of 0.731. In the case of U7G C29U C31U G38C, the yeast fitness is reported as ≤ 0.5.
